Data set [1] in a line: Solubility of the compound. Format: physicochemical.
Data set [2] deals with PC-3. Kind of data set: Antiproliferative activity against human PC3 cells at 10 uM after 72 hrs by MTS assay. It counts as functional. The note with it: PC-3, 72 h. (In general: Tetrazolium dyes change colour on reduction, which living cells bring about.)
Data set [3] relates to HT-29. The experiment in a line: Antiproliferative activity against human HT-29 cells at 10 uM after 72 hrs by MTS assay. Format: functional. The note with it: HT-29, 72 h. The gist of the method:
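Single-concentration test at 10 μM, with compound in <0.1% DMSO. Cells were plated at 3000/well in triplicate, given a 24 h pre-incubation, then treated for 72 h at 37 °C, 5% CO2. Growth inhibition (%) was read by MTS. HT29 was grown in DMEM + Glutamax-I with 10% FBS. Mean of at least three independent experiments.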

In data set [4] the test system is MCF7. Kind of data set: Antiproliferative activity against human MCF7 cells at 10 uM after 72 hrs by MTS assay. Format: functional. The note with it: MCF7, 72 h.
In data set [5] the target is Vascular endothelial growth factor receptor 2 (Homo sapiens, UniProt P35968). Kind of data set: Inhibition of recombinant human VEGFR-2 using poly(Glu4/Tyr) and [gamma32P]ATP as substrate after 1 hr by scintillation counting.
The test system of data set [6] is HT-29. The experiment in a line: Antiproliferative activity against human HT-29 cells after 72 hrs by MTS assay. The note with it: HT-29, 72 h.
Data set [7] has as its target Epidermal growth factor receptor (Homo sapiens, UniProt P00533). The experiment in a line: Inhibition of human EGFR expressed in human A431 cells using poly(Glu4/Tyr) and [gamma32P]ATP as substrate after 1 hr by scintillation counting. The arrangement: species or system A-431.
Data set [8] deals with MCF7. The experiment in a line: Antiproliferative activity against human MCF7 cells after 72 hrs by MTS assay. The note with it: MCF7, 72 h.

The source of these data is ChEMBL document CHEMBL2016491, “Synthesis and structure-activity relationships of (aryloxy)quinazoline ureas as novel, potent, and selective vascular endothelial growth factor receptor-2 inhibitors” (J Med Chem, 2012).

SMILES strings stand for the structures. Where only a bound is given, the exact number is not on record here.

Vascular endothelial growth factor receptor 2, sequence (P35968 whole entry): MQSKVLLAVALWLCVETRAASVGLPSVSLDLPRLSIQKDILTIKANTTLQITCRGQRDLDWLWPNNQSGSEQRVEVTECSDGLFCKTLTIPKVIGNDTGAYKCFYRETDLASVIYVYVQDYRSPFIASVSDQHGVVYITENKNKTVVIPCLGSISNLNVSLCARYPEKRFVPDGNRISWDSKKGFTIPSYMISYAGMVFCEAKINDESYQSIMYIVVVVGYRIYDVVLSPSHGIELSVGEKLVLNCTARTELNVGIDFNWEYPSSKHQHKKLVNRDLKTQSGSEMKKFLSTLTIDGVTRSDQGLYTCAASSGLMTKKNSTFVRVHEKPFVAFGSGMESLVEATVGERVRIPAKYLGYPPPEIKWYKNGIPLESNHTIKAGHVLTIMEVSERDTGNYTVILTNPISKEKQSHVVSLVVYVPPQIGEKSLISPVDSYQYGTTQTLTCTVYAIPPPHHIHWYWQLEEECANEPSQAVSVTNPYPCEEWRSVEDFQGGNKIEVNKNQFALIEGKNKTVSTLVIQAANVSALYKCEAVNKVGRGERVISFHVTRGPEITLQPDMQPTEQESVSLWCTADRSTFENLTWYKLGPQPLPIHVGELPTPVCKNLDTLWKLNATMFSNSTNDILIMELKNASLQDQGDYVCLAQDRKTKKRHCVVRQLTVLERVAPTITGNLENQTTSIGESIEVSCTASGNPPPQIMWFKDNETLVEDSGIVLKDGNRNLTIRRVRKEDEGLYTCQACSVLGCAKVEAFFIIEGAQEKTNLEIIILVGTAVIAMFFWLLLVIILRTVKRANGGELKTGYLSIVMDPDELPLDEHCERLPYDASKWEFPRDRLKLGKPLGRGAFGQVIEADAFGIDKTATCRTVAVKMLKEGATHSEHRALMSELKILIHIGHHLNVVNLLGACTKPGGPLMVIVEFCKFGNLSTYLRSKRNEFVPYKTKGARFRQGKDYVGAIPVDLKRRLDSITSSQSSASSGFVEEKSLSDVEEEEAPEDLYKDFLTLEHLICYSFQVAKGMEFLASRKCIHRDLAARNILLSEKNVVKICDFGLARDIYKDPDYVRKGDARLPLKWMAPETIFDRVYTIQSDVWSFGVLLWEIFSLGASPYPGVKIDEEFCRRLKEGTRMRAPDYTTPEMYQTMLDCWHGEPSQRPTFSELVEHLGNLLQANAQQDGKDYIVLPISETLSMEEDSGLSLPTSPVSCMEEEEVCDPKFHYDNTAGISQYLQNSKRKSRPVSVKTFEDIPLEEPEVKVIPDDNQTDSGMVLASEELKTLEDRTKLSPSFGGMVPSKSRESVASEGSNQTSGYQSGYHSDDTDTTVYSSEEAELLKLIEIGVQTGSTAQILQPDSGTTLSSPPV
Epidermal growth factor receptor, sequence (P00533 whole entry): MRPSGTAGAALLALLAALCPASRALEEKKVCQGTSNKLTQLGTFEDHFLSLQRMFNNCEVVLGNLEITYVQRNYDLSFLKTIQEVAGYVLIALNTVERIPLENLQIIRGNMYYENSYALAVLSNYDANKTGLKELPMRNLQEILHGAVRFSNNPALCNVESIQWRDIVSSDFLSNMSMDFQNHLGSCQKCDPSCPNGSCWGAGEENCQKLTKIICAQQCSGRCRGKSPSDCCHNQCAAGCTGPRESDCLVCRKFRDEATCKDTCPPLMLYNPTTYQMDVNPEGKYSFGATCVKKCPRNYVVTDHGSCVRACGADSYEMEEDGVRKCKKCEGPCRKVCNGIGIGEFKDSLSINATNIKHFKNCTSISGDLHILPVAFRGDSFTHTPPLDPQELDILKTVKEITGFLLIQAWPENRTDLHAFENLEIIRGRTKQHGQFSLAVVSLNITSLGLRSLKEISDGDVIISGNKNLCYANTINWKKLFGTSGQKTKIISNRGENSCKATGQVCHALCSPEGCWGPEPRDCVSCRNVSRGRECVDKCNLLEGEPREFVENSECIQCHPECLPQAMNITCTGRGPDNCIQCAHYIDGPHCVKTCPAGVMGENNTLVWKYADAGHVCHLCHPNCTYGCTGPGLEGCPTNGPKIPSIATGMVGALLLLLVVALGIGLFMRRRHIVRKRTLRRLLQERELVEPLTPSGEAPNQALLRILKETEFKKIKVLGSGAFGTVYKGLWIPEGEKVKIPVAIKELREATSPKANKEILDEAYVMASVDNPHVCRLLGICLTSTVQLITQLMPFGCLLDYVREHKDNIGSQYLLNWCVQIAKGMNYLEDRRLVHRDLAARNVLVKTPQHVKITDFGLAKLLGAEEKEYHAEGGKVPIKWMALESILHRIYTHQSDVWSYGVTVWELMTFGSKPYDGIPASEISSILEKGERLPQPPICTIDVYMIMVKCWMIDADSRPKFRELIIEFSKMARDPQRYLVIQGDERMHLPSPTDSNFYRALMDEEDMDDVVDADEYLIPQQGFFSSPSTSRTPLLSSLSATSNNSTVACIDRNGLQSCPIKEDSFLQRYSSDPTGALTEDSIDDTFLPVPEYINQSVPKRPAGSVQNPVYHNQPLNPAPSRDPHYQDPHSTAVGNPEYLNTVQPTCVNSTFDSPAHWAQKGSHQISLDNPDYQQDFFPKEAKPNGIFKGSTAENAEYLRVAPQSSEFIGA

In general, inhibition refers to the share of the control response that was lost under treatment. The low end stands for a response near the control, the high end for a response far below the control. Consider `COc1cc2ncnc(Oc3ccc(NC(=O)Nc4ccccc4)cc3)c2cc1OC`, for which the solubility entry in data set [1] is recorded as “Insoluble”. In addition, the inhibition at 10 µM turned out to be 23% in data set [2], 10% in data set [3] and 12% in data set [4].

For `COc1cc2ncnc(Oc3cccc(NC(=O)Nc4ccccc4)c3)c2cc1OC`, the solubility result in data set [1] is given as “Insoluble”.

Regarding `COc1ccc(NC(=O)Nc2cccc(Oc3ncnc4cc(OC)c(OC)cc34)c2)cc1`, in data set [1], the solubility result is reported as “Insoluble”.

The IC50 is the concentration that gives 50% inhibition. Consider `COc1cc2ncnc(Oc3ccc(F)c(Cl)c3)c2cc1OC`, for which, in data set [1], the solubility result was “Insoluble”. Moreover, the inhibition at 10 µM in data set [2] came out at 5%; in data set [3], 0%; in data set [4], 0%. The half-maximal inhibitory concentration (IC50) in data set [5] was 9.8 µM.

Take `COC(=O)Nc1ccc(Oc2ncnc3cc(OC)c(OC)cc23)cc1`: the solubility result in data set [1] is “Insoluble”.

Regarding `CCOC(=O)Nc1ccc(Oc2ncnc3cc(OC)c(OC)cc23)cc1`, the solubility entry in data set [1] is listed as “Insoluble”.

With `CCCCNC(=O)Nc1ccc(Oc2ncnc3cc(OC)c(OC)cc23)cc1`, the solubility result in data set [1] is reported as “Insoluble”.

`COc1cc2ncnc(Oc3ccc(NC(=O)Nc4ccc(Br)cc4)cc3)c2cc1OC`: the solubility result in data set [1] was “Insoluble”.

For `COc1cc2ncnc(Oc3ccc(NC(=O)Nc4ccc(F)cc4F)cc3)c2cc1OC`, in data set [1], the solubility result is listed as “Insoluble”.

As for `COc1cc2ncnc(Oc3ccc(NC(=O)Nc4ccc(F)c(Cl)c4)cc3)c2cc1OC`, the solubility result in data set [1] is on record as “Insoluble”.

Turning to `COc1cc2ncnc(Oc3ccc(NC(=O)Nc4ccc5ccccc5c4)cc3)c2cc1OC`, the solubility result in data set [1] is listed as “Insoluble”.

For the molecule `COc1ccc(NC(=O)Nc2ccc(Oc3ncnc4cc(OC)c(OC)cc34)cc2)cc1`, the solubility entry in data set [1] is listed as “Insoluble”. Also, the inhibition at 10 µM in data set [2] turned out to be 12%; in data set [3], 9%; in data set [4], 0%.

For the molecule `CCN(CC)CCOc1cc2ncnc(Nc3ccc(F)c(Cl)c3)c2cc1OC`, the inhibition at 10 µM is 36% in data set [2] and 26% in data set [4]. Also, the half-maximal inhibitory concentration (IC50) in data set [6] was 5.9 µM; in data set [7], 9.9 µM; in data set [5] it was 6.9 µM.

As to `CCN(CC)CCOc1cc2ncnc(Nc3ccc(Br)cc3F)c2cc1OC`, the inhibition at 10 µM in data set [2] stood at 16%; in data set [4], 10%. Moreover, the 50% inhibitory concentration (IC50) is 7.5 µM in data set [6], greater than 10 µM in data set [7] and 1 µM in data set [5].

As to `CCN(CC)CCOc1cc2ncnc(Nc3ccc(C)c(Br)c3)c2cc1OC`, the concentration for half-maximal inhibition (IC50) worked out at 9.6 µM in data set [8], 2.55 µM in data set [6], 9.45 µM in data set [7] and 6.45 µM in data set [5]. The molecule further showed an inhibition at 10 µM in data set [2] of 36%.

Turning to `CCOC(=O)Nc1ccc(Nc2ncnc3cc(OCCN(CC)CC)c(OC)cc23)cc1Cl`, the inhibition at 10 µM in data set [2] and in data set [4] was 0% each time. Further, the concentration for half-maximal inhibition (IC50) in data set [6] amounted to 5.45 µM; in data set [5] it was 3.35 µM.

Consider `CCN(CC)CCOc1cc2c(Nc3ccc(Br)cc3F)ncnc2cc1OC`, for which the inhibition at 10 µM in data set [2] was found to be 0%; in data set [3], 35%; in data set [4], 0%. For the same molecule, the concentration for half-maximal inhibition (IC50) in data set [7] was 9.1 µM; in data set [5], 7.45 µM.

For `CCCCOc1cc2c(Nc3ccc(Br)cc3F)ncnc2cc1OCCN(CC)CC`, the IC50 is 7.7 µM in data set [8], 3.6 µM in data set [6], greater than 10 µM in data set [7] and 5.3 µM in data set [5]. In data set [2], this molecule yielded an inhibition at 10 µM of 31%.

`CCCCOc1cc2c(Nc3ccc(NC(=O)OC)c(Cl)c3)ncnc2cc1OCCN(CC)CC`: the results for the inhibition at 10 µM in data set [2] and in data set [4] were 11% and 33%, respectively. In addition, the IC50 in data set [6] was 2.55 µM; in data set [7] it was greater than 10 µM; in data set [5] it was 7.4 µM.

For `CCCCOc1cc2c(Nc3ccc(NC(=O)OCC)c(Cl)c3)ncnc2cc1OCCN(CC)CC`, the IC50 was found to be 7.1 µM in data set [8], 2.5 µM in data set [6] and 9.15 µM in data set [7]. This molecule displayed an inhibition at 10 µM in data set [2] of 40%.

On to `CCCCOc1cc2c(Nc3ccc(NC(=O)OC)c(C)c3)ncnc2cc1OCCN(CC)CC`, for which the inhibition at 10 µM in data set [2] and in data set [4] was 0% in each case. Further, the IC50 is 6.15 µM in data set [6], greater than 10 µM in data set [7] and 9.4 µM in data set [5].

Consider `CCCCOc1cc2c(Nc3ccc(NC(=O)OCC)c(C)c3)ncnc2cc1OCCN(CC)CC`, for which the inhibition at 10 µM in data set [2] and in data set [4] was 0% throughout. The same molecule came in with an IC50 in data set [6] of 5.8 µM.

On to `COc1cc2ncnc(Oc3cccc(NC(C)=O)c3)c2cc1OC`, for which, in data set [1], the solubility entry is on record as “Insoluble”.

For `COc1cccc(NC(=O)Nc2ccc(Oc3ncnc4cc(OC)c(OC)cc34)cc2)c1`, in data set [1], the solubility result is listed as “Insoluble”. In data set [7], this molecule registered an IC50 greater than 10 µM.

With `COc1cc2ncnc(Oc3ccc(NC(=O)Nc4cccc(Br)c4)cc3)c2cc1OC`, the solubility result in data set [1] was “Insoluble”. In addition, the concentration for half-maximal inhibition (IC50) was 9.8 µM in data set [8], 9.1 µM in data set [6], greater than 10 µM in data set [7] and 0.006 µM in data set [5]. The molecule also yielded an inhibition at 10 µM in data set [2] of 35%.

Regarding `COc1cc2ncnc(Oc3ccc(NC(=O)Nc4ccc(Br)cc4)c(C)c3)c2cc1OC`, the solubility entry in data set [1] was “Insoluble”. Also, the results for the inhibition at 10 µM in data set [2], in data set [3] and in data set [4] were 7%, 2% and 3%, respectively. In addition, the 50% inhibitory concentration (IC50) in data set [7] was greater than 10 µM; in data set [5], 0.04 µM.

`COc1cc2ncnc(Oc3ccc(NC(=O)Nc4cccc(Br)c4)c(C)c3)c2cc1OC`: the solubility result in data set [1] was “Insoluble”. For the same molecule, the figures for the inhibition at 10 µM in data set [2], in data set [3] and in data set [4] were 25%, 36% and 30%, respectively. The half-inhibitory concentration (IC50) in data set [7] was greater than 10 µM; in data set [5], 0.004 µM.

On to `COc1cc2ncnc(Oc3ccc(NC(=O)Nc4ccc(F)c(Cl)c4)c(C)c3)c2cc1OC`, for which the solubility entry in data set [1] is on record as “Insoluble”. This molecule also had an IC50 in data set [7] greater than 10 µM.

As to `COc1cc2ncnc(Oc3ccc(NC(=O)Nc4ccc5ccccc5c4)c(C)c3)c2cc1OC`, the solubility entry in data set [1] is on record as “Insoluble”. Moreover, the IC50 in data set [7] is greater than 10 µM.

As to `COc1cc2ncnc(Oc3ccc(NC(=O)NC4CCCCC4)cc3)c2cc1OC`, the solubility entry in data set [1] is listed as “Insoluble”.
